Assay results from ChEMBL document CHEMBL1126822, “7 alpha-Methyl- and 11 beta-ethoxy-substitution of [125I]-16 alpha-iodoestradiol: effect on estrogen receptor-mediated target tissue uptake” (J Med Chem, 1993).

Columns and labels:
Conditions in all cases: in vivo
Rattus norvegicus [1] = assay: Tissue uptake (muscle) of [125I]- after administration of [125I]-labeled compound to immature female rats (n=3) in the presence of 60 microg coinjected estradiol after 1 hour; format: ADME, organism-based
Procedure, shortened: (§1)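 Immature female Fischer rats, 24 days old, 55-60 g, unanesthetized in retention cages, given HPLC-purified 125I-labeled steroid (3 μCi, 111 kBq) via lateral tail vein in 200 μL of 9% ethanol-saline with 1% Tween-80. The blocking group was coinjected with 60 μg unlabeled estradiol and sampled at 1 h. Animals were killed under ether at 0.5-24 h. Tissues were KCl-washed, blotted, weighed and gamma-counted. Results are % ID/g, with variation as small-sample-corrected %CV.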

Rattus norvegicus [2] = assay: Tissue uptake (muscle) of [125I]- after administration of [125I]-labeled compound to immature female rats (n=4) in the absence of 60 microg coinjected estradiol after 2 hours; format: ADME, organism-based; procedure, shortened: as §1
Rattus norvegicus [3] = assay: Tissue uptake (muscle) of [125I]- after administration of [125I]-labeled compound to immature female rats (n=4) in the absence of 60 microg coinjected estradiol after 5 hours; format: ADME, organism-based; procedure, shortened: as §1
Rattus norvegicus [4] = assay: Tissue uptake (fat) of [125I]- after administration of [125I]-labeled compound to immature female rats (n=3) in the presence of 60 microg coinjected estradiol after 1 hour; format: ADME, organism-based; procedure, shortened: as §1
Rattus norvegicus [5] = assay: Tissue uptake (fat) of [125I]- after administration of [125I]-labeled compound to immature female rats (n=4) in the absence of 60 microg coinjected estradiol after 5 hours; format: ADME, organism-based; procedure, shortened: as §1
Rattus norvegicus [6] = assay: Tissue uptake (kidneys) of [125I]- after administration of [125I]-labeled compound to immature female rats (n=4) in the absence of 60 microg coinjected estradiol after 2 hours; format: ADME, organism-based, Kidney; procedure, shortened: as §1
Rattus norvegicus [7] = assay: Tissue uptake (kidneys) of [125I]- after administration of [125I]-labeled compound to immature female rats (n=4) in the absence of 60 microg coinjected estradiol after 5 hours; format: ADME, organism-based, Kidney; procedure, shortened: as §1
Rattus norvegicus [8] = assay: Tissue uptake (liver) of [125I]- after administration of [125I]-labeled compound to immature female rats (n=3) in the absence of 60 microg coinjected estradiol after 24 hours; format: ADME, organism-based; procedure, shortened: as §1
Rattus norvegicus [9] = assay: Tissue uptake (liver) of [125I]- after administration of [125I]-labeled compound to immature female rats (n=4) in the absence of 60 microg coinjected estradiol after 5 hours; format: ADME, organism-based; procedure, shortened: as §1
Rattus norvegicus [10] = assay: Tissue uptake (lungs) of [125I]- after administration of [125I]-labeled compound to immature female rats (n=3) in the absence of 60 microg coinjected estradiol after 0.5 hours; format: ADME, organism-based; procedure, shortened: as §1
Rattus norvegicus [11] = assay: Tissue uptake (lungs) of [125I]- after administration of [125I]-labeled compound to immature female rats (n=4) in the absence of 60 microg coinjected estradiol after 2 hours; format: ADME, organism-based; procedure, shortened: as §1
Rattus norvegicus [12] = assay: Tissue uptake (lungs) of [125I]- after administration of [125I]-labeled compound to immature female rats (n=4) in the absence of 60 microg coinjected estradiol after 5 hours; format: ADME, organism-based; procedure, shortened: as §1
Rattus norvegicus [13] = assay: Tissue uptake (muscle) of [125I]- after administration of [125I]-labeled compound to immature female rats (n=3) in the absence of 60 microg coinjected estradiol after 0.5 hours; format: ADME, organism-based; procedure, shortened: as §1
Rattus norvegicus [14] = assay: Tissue uptake (thyroid) of [125I]- after administration of [125I]-labeled compound to immature female rats (n=3) in the absence of 60 microg coinjected estradiol after 0.5 hours; format: ADME, organism-based, Thyroid gland
Procedure, shortened: (§2)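 Immature female Fischer rats, 24 days old, 55-60 g, unanesthetized in retention cages, got HPLC-purified n.c.a. 125I-labeled steroid (3 μCi, 111 kBq) by lateral tail vein. Dose was given in 200 μL saline with 9% ethanol and 1% Tween-80. Deep ether anesthesia, axillary artery cut; tissues KCl-washed, blotted, weighed, gamma-counted as % ID/g; variation as small-sample-corrected %CV.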

Rattus norvegicus [15] = assay: Tissue uptake (spleen) of [125I]- after administration of [125I]-labeled compound to immature female rats (n=5) in the absence of 60 microg coinjected estradiol after 1 hour; format: ADME, organism-based; procedure, shortened: as §2
Rattus norvegicus [16] = assay: Tissue uptake (uterus) of [125I]- after administration of [125I]-labeled compound to immature female rats (n=5) in the absence of 60 microg coinjected estradiol after 1 hour; format: ADME, organism-based; procedure, shortened: as §2
Rattus norvegicus [17] = assay: Tissue uptake (plasma) of [125I]- after administration of [125I]-labeled compound to immature female rats (n=3) in the absence of 60 microg coinjected estradiol after 0.5 hours; format: ADME, organism-based; procedure, shortened: as §1
Rattus norvegicus [18] = assay: Tissue uptake (plasma) of [125I]- after administration of [125I]-labeled compound to immature female rats (n=3) in the absence of 60 microg coinjected estradiol after 24 hours; format: ADME, organism-based; procedure, shortened: as §1
Rattus norvegicus [19] = assay: Tissue uptake (blood) of [125I]- after administration of [125I]-labeled compound to immature female rats (n=4) in the absence of 60 microg coinjected estradiol. (5 hours after injection) (% coefficient of variation); format: ADME, organism-based; procedure, shortened: as §1
Rattus norvegicus [20] = assay: Tissue uptake (thyroid) of [125I]- after administration of [125I]-labeled compound to immature female rats (n=3) in the presence of 60 microg coinjected estradiol after 1 hour; format: ADME, organism-based, Thyroid gland; procedure, shortened: as §2
Rattus norvegicus [21] = assay: Tissue uptake (thyroid) of [125I]- after administration of [125I]-labeled compound to immature female rats (n=4) in the absence of 60 microg coinjected estradiol after 2 hours; format: ADME, organism-based, Thyroid gland; procedure, shortened: as §2
Rattus norvegicus [22] = assay: Tissue uptake (thyroid) of [125I]- after administration of [125I]-labeled compound to immature female rats (n=4) in the absence of 60 microg coinjected estradiol after 5 hours; format: ADME, organism-based, Thyroid gland; procedure, shortened: as §2
Rattus norvegicus [23] = assay: Tissue uptake (thyroid) of [125I]- after administration of [125I]-labeled compound to immature female rats (n=5) in the absence of 60 microg coinjected estradiol after 1 hour; format: ADME, organism-based, Thyroid gland; procedure, shortened: as §2
Rattus norvegicus [24] = assay: Tissue uptake (plasma) of [125I]- after administration of [125I]-labeled compound to immature female rats (n=3) in the presence of 60 microg coinjected estradiol after 1 hour; format: ADME, organism-based; procedure, shortened: as §1
Rattus norvegicus [25] = assay: Tissue uptake (blood) of [125I]- after administration of [125I]-labeled compound to immature female rats (n=3) in the absence of 60 microg coinjected estradiol after 0.5 hours; format: ADME, organism-based; procedure, shortened: as §1
Rattus norvegicus [26] = assay: Tissue uptake (kidneys) of [125I]- after administration of [125I]-labeled compound to immature female rats (n=4) in the absence of 60 microg coinjected estradiol and 5 hours; format: ADME, organism-based, Kidney; procedure, shortened: as §1
Rattus norvegicus [27] = assay: Tissue uptake (brain) of [125I]- after administration of [125I]-labeled compound to immature female rats (n=3) in the absence of 60 microg coinjected estradiol after 0.5 hours; format: ADME, organism-based; procedure, shortened: as §1
Rattus norvegicus [28] = assay: Tissue uptake (brain) of [125I]- after administration of [125I]-labeled compound to immature female rats (n=3) in the presence of 60 microg coinjected estradiol after 1 hour; format: ADME, organism-based; procedure, shortened: as §1
Rattus norvegicus [29] = assay: Tissue uptake (uterus) of [125I]- after administration of [125I]-labeled compound to immature female rats (n=3) in the absence of 60 microg coinjected estradiol after 0.5 hours; format: ADME, organism-based; procedure, shortened: as §2
Rattus norvegicus [30] = assay: Tissue uptake (uterus) of [125I]- after administration of [125I]-labeled compound to immature female rats (n=3) in the absence of 60 microg coinjected estradiol. (24 hours after injection) (% coefficient of variation); format: ADME, organism-based; procedure, shortened: as §2
Rattus norvegicus [31] = assay: Tissue uptake (blood) of [125I]- after administration of [125I]-labeled compound to immature female rats (n=3) in the absence of 60 microg coinjected estradiol after 24 hours; format: ADME, organism-based; procedure, shortened: as §1

Structure (SMILES)	ID/g (Rattus norvegicus [1])	ID/g (Rattus norvegicus [2])	ID/g (Rattus norvegicus [3])	ID/g (Rattus norvegicus [4])	ID/g (Rattus norvegicus [5])	ID/g (Rattus norvegicus [6])	ID/g (Rattus norvegicus [8])	ID/g (Rattus norvegicus [9])	ID/g (Rattus norvegicus [10])	ID/g (Rattus norvegicus [11])	ID/g (Rattus norvegicus [12])	ID/g (Rattus norvegicus [13])	ID/g (Rattus norvegicus [14])	ID/g (Rattus norvegicus [15])	ID/g (Rattus norvegicus [16])	ID/g (Rattus norvegicus [20])	ID/g (Rattus norvegicus [21])	ID/g (Rattus norvegicus [22])	ID/g (Rattus norvegicus [23])	ID/g (Rattus norvegicus [25])	also measured
C[C@@H]1Cc2cc(O)ccc2[C@H]2CC[C@]3(C)[C@@H](O)[C@H](I)C[C@H]3[C@H]12	0.27%	0.15%	0.06%	1.64%	0.38%	0.5%	0.13%	0.72%	0.82%	0.32%	0.19%	0.54%	40.33%	0.43%	5.25%	43.5%	66.19%	320.54%	45.15%	0.45%	ID/g (Rattus norvegicus [7]): 0.25%; ID/g (Rattus norvegicus [17]): 0.68%; ID/g (Rattus norvegicus [18]): 0.04%; ID/g (Rattus norvegicus [19]): 0.28%; ID/g (Rattus norvegicus [24]): 0.51%
CCO[C@H]1C[C@]2(C)[C@@H](O)[C@H](I)C[C@H]2[C@@H]2CCc3cc(O)ccc3[C@H]21	0.72%	0.52%	0.35%	1.63%	0.52%	1.78%	0.96%	2.31%	1.72%	1.01%	0.76%	1.05%	105.65%	1.49%	11.67%	156.51%	218.87%	703.1%	110.96%	1.29%	ID/g (Rattus norvegicus [26]): 0.91%; ID/g (Rattus norvegicus [27]): 0.68%; ID/g (Rattus norvegicus [28]): 0.42%; ID/g (Rattus norvegicus [29]): 7.85%; ID/g (Rattus norvegicus [30]): 1.64%; ID/g (Rattus norvegicus [31]): 0.17%
